ChEMBL document CHEMBL1149179, “Synthesis and biological evaluation of a new class of geldanamycin derivatives as potent inhibitors of Hsp90” (J Med Chem, 2004)

Experiments:
[1] = molecular target: T1, Heat shock protein HSP90 (Homo sapiens, UniProt P07900+P08238); test: (§1) Concentration required to inhibit Bis-ANS activity by recombinant heat shock protein 90 (rHSP90) conformational assay
Method in brief: (§2)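 Compound at 100–0.3 µM or DMSO for 60 min at 37 °C, then bis-ANS (0.1 mM stock) for 30 min at 37 °C. Fluorescence read at ex 393/em 484 nm, minus a no-protein background. IC50 = 50% inhibition of bis-ANS signal versus DMSO; n = 2.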

[2] = molecular target: T1, Heat shock protein HSP90; test: […] human epidermal growth factor 2 (Her-2) degradation in MCF-7 cells; format: cell-based; conditions: mcf7
Method in brief: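 MCF7 cells in DMEM with 10% FBS and 10 mM HEPES, treated at 65–70% confluence with compound (1000 nM down to 3 nM, half-log steps) for 16 h. Trypsinized cells stained with PE anti-Her-2 or PE isotype control (1 µg/mL, 15 min). Flow cytometry with 10,000 events; control-subtracted mean fluorescence versus DMSO cells. EC50 = 50% Her-2 degradation; n = 2.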

[3] = molecular target: T1, Heat shock protein HSP90; test: Concentration required to inhibit biotin-GM binding to recombinant heat shock protein 90(rHsp90); format: protein assay
Method in brief: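 rHsp90 coated in PBS overnight at 4 °C. Compound at 100–0.3 µM or DMSO for 60 min at 37 °C. Then 10 µM biotinylated geldanamycin 60 min and 20 µg/mL streptavidin-phycoerythrin 60 min, both at 37 °C, with washes between. Fluorescence read at ex 485/em 580 nm, minus an uncoated-well background. % binding inhibition calculated versus DMSO.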

[4] = molecular target: T1, Heat shock protein HSP90; test: Concentration of test compound required for half-maximal inhibition of binding of Heat shock 90 KD protein by MCF-7 cell lysate assay; format: cell-based
Method in brief: (§3)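 Lysate incubated ± compound 30 min at 4 °C, then with biotin-GM on streptavidin magnetic beads 1 h at 4 °C. Beads washed three times and boiled in SDS sample buffer. Bound Hsp90 detected by Western blot and band quantitation. IC50 taken as half-maximal inhibition of binding.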

[5] = Ratio of inhibitory concentration of rHsp90 and cell lysate Hsp90
[6] = system: MCF7; test: Inhibitory concentration of compound against MCF-7 cells by MTS assay; format: functional, cell-based; conditions: Homo sapiens
Method in brief: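 MCF7 cells seeded at 2000/well in DMEM with 10% FBS and left overnight to adhere; final culture volume 100 µL. Viability read with MTS/PMS (mixed 20:1, 20 µL per well) as A490 after 2-4 h, with cell-free medium plus MTS-PMS as background. % viable cells taken relative to untreated cells; IC50 is the concentration giving 50% viable cells; n = 2.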

[7] = molecular target: T1, Heat shock protein HSP90; test: Concentration of test compound required for inhibition of binding of rHsp90 in MCF-7 cell lysate; format: cell-based; method in brief: as §3
[8] = as §1; parameters: species or system Homo sapiens; method in brief: as §2

Row | SMILES | IC50 [1] | IC50 [2] | IC50 [3] | IC50 [4] | Ratio [5] | IC50 [6] | IC50 [7] | IC50 [8]
1 | CO[C@H]1/C=C\C=C(/C)C(=O)NC2=CC(=O)C(NC(=O)c3ccc(CCl)cc3)=C(C[C@@H](C)C[C@H](OC)[C@H](O)[C@@H](C)/C=C(\C)[C@@H]1OC(N)=O)C2=O | 2000 nM | 550 nM | 4000 nM |  |  |  |  | 
2 | COc1cccc(C(=O)NC2=C3C[C@@H](C)C[C@H](OC)[C@H](O)[C@@H](C)/C=C(\C)[C@H](OC(N)=O)[C@@H](OC)/C=C\C=C(/C)C(=O)NC(=CC2=O)C3=O)c1 | 900 nM | 180 nM | 1300 nM |  |  |  |  | 
3 | C=CCNC(=O)NC1=C2C[C@@H](C)C[C@H](OC)[C@H](O)[C@@H](C)/C=C(\C)[C@H](OC(N)=O)[C@@H](OC)/C=C\C=C(/C)C(=O)NC(=CC1=O)C2=O |  | > 10000 nM | 35000 nM |  |  |  |  | 
4 | CO[C@H]1/C=C\C=C(/C)C(=O)NC2=CC(=O)C(NC(=O)c3cccs3)=C(C[C@@H](C)C[C@H](OC)[C@H](O)[C@@H](C)/C=C(\C)[C@@H]1OC(N)=O)C2=O | 3000 nM | 400 nM | 2000 nM | 40 nM | 75 |  |  | 
5 | CO[C@H]1/C=C\C=C(/C)C(=O)NC2=CC(=O)C(NC(=O)c3ccc(CN4CCN(c5ccc([N+](=O)[O-])cc5)CC4)cc3)=C(C[C@@H](C)C[C@H](OC)[C@H](O)[C@@H](C)/C=C(\C)[C@@H]1OC(N)=O)C2=O | 1300 nM | 200 nM | 1000 nM |  |  |  |  | 
6 | CO[C@H]1/C=C\C=C(/C)C(=O)NC2=CC(=O)C(NC(=O)c3ccc(CN4CCc5ccccc5C4)cc3)=C(C[C@@H](C)C[C@H](OC)[C@H](O)[C@@H](C)/C=C(\C)[C@@H]1OC(N)=O)C2=O | 1500 nM | 200 nM | 1000 nM |  |  |  |  | 
7 | CO[C@H]1/C=C\C=C(/C)C(=O)NC2=CC(=O)C(NC(=O)OCCCCN3CCOCC3)=C(C[C@@H](C)C[C@H](OC)[C@H](O)[C@@H](C)/C=C(\C)[C@@H]1OC(N)=O)C2=O | 1000 nM | 500 nM | 1000 nM | 10 nM | 100 |  |  | 
8 | CO[C@H]1/C=C\C=C(/C)C(=O)NC2=CC(=O)C(NC(=O)c3ccc([N+](=O)[O-])cc3)=C(C[C@@H](C)C[C@H](OC)[C@H](O)[C@@H](C)/C=C(\C)[C@@H]1OC(N)=O)C2=O | 2000 nM | 300 nM | 3500 nM |  |  |  |  | 
9 | CO[C@H]1/C=C\C=C(/C)C(=O)NC2=CC(=O)C(NC(=O)c3ccc(CN4CCCCC4)cc3)=C(C[C@@H](C)C[C@H](OC)[C@H](O)[C@@H](C)/C=C(\C)[C@@H]1OC(N)=O)C2=O | 2100 nM | > 10000 nM | 2500 nM |  |  |  |  | 
10 | CO[C@H]1/C=C\C=C(/C)C(=O)NC2=CC(=O)C(c3cccs3)=C(C[C@@H](C)C[C@H](OC)[C@H](O)[C@@H](C)/C=C(\C)[C@@H]1OC(N)=O)C2=O | 1700 nM | 250 nM | 1700 nM | 55 nM | 31 |  |  | 
11 | CO[C@H]1/C=C\C=C(/C)C(=O)NC2=CC(=O)C(NC(=O)c3ccc(CN4CCN(C5CCCCC5)CC4)cc3)=C(C[C@@H](C)C[C@H](OC)[C@H](O)[C@@H](C)/C=C(\C)[C@@H]1OC(N)=O)C2=O | 5800 nM | 600 nM | 5500 nM |  |  |  |  | 
12 | CO[C@H]1/C=C\C=C(/C)C(=O)NC2=CC(=O)C(NC(=O)c3ccc(CN(C)C)cc3)=C(C[C@@H](C)C[C@H](OC)[C@H](O)[C@@H](C)/C=C(\C)[C@@H]1OC(N)=O)C2=O | 3000 nM | 1700 nM | 17000 nM |  | 200 | > 30000 nM | 15 nM | 
13 | CCOC(=O)NC1=C2C[C@@H](C)C[C@H](OC)[C@H](O)[C@@H](C)/C=C(\C)[C@H](OC(N)=O)[C@@H](OC)/C=C\C=C(/C)C(=O)NC(=CC1=O)C2=O | 3000 nM | 260 nM | 3000 nM |  |  |  |  | 
14 | C=CCNC1=C2C[C@@H](C)C[C@H](OC)[C@H](O)[C@@H](C)/C=C(\C)[C@H](OC(N)=O)[C@@H](OC)/C=C/C=C(\C)C(=O)NC(=CC1=O)C2=O |  |  |  |  | 40 |  |  | 700 nM
15 | CO[C@H]1/C=C\C=C(/C)C(=O)NC2=CC(=O)C(NC(=O)OCC(C)C)=C(C[C@@H](C)C[C@H](OC)[C@H](O)[C@@H](C)/C=C(\C)[C@@H]1OC(N)=O)C2=O | 4000 nM | 120 nM | 4000 nM |  | 1330 | 180 nM | 3 nM | 
16 | CCCN(CCC)Cc1ccc(C(=O)NC2=C3C[C@@H](C)C[C@H](OC)[C@H](O)[C@@H](C)/C=C(\C)[C@H](OC(N)=O)[C@@H](OC)/C=C\C=C(/C)C(=O)NC(=CC2=O)C3=O)cc1 | 1200 nM | 500 nM | 3000 nM |  |  | 500 nM |  | 
17 | CO[C@H]1/C=C\C=C(/C)C(=O)NC2=CC(=O)C(NC(=O)c3ccc(F)cc3)=C(C[C@@H](C)C[C@H](OC)[C@H](O)[C@@H](C)/C=C(\C)[C@@H]1OC(N)=O)C2=O | 1500 nM | 250 nM | 1500 nM |  |  |  |  | 
18 | CO[C@H]1/C=C\C=C(/C)C(=O)NC2=CC(=O)C(NC(=O)C(C)=O)=C(C[C@@H](C)C[C@H](OC)[C@H](O)[C@@H](C)/C=C(\C)[C@@H]1OC(N)=O)C2=O | 20000 nM | 1700 nM | 15000 nM |  |  |  |  | 
19 | CO[C@H]1/C=C\C=C(/C)C(=O)NC2=CC(=O)C(NC(=O)c3ccco3)=C(C[C@@H](C)C[C@H](OC)[C@H](O)[C@@H](C)/C=C(\C)[C@@H]1OC(N)=O)C2=O | 4000 nM | 500 nM | 4000 nM |  |  |  |  | 
20 | COc1ccccc1C(=O)NC1=C2C[C@@H](C)C[C@H](OC)[C@H](O)[C@@H](C)/C=C(\C)[C@H](OC(N)=O)[C@@H](OC)/C=C\C=C(/C)C(=O)NC(=CC1=O)C2=O | 1000 nM | 180 nM | 1100 nM |  |  |  |  | 
21 | CO[C@H]1/C=C\C=C(/C)C(=O)NC2=CC(=O)C(NC(=O)c3ccc(CN4CCN(c5ccc(Cl)cc5)CC4)cc3)=C(C[C@@H](C)C[C@H](OC)[C@H](O)[C@@H](C)/C=C(\C)[C@@H]1OC(N)=O)C2=O | 1000 nM | 250 nM | 1000 nM |  | 111 | 150 nM | 9 nM | 
22 | COc1ccc(C(=O)NC2=C3C[C@@H](C)C[C@H](OC)[C@H](O)[C@@H](C)/C=C(\C)[C@H](OC(N)=O)[C@@H](OC)/C=C\C=C(/C)C(=O)NC(=CC2=O)C3=O)cc1 | 4000 nM | 400 nM | 5000 nM |  |  |  |  | 
23 | CO[C@H]1/C=C\C=C(/C)C(=O)NC2=CC(=O)C(NC(=O)OCc3ccc(OC(C)=O)cc3)=C(C[C@@H](C)C[C@H](OC)[C@H](O)[C@@H](C)/C=C(\C)[C@@H]1OC(N)=O)C2=O | 2500 nM | 50 nM | 1000 nM |  |  | 40 nM |  | 
24 | CO[C@H]1/C=C\C=C(/C)C(=O)NC2=CC(=O)C(NC(=O)c3cccc(CCl)c3)=C(C[C@@H](C)C[C@H](OC)[C@H](O)[C@@H](C)/C=C(\C)[C@@H]1OC(N)=O)C2=O | 10000 nM | 1000 nM |  |  |  |  |  | 
25 | CO[C@H]1/C=C\C=C(/C)C(=O)NC2=CC(=O)C(NC(=O)c3ccccc3)=C(C[C@@H](C)C[C@H](OC)[C@H](O)[C@@H](C)/C=C(\C)[C@@H]1OC(N)=O)C2=O | 3000 nM | 200 nM | 4000 nM |  |  |  |  | 
26 | COc1ccc(N2CCN(Cc3ccc(C(=O)NC4=C5C[C@@H](C)C[C@H](OC)[C@H](O)[C@@H](C)/C=C(\C)[C@H](OC(N)=O)[C@@H](OC)/C=C\C=C(/C)C(=O)NC(=CC4=O)C5=O)cc3)CC2)cc1 | 1500 nM | 220 nM | 3000 nM |  |  |  |  | 
27 | CCN(Cc1ccccc1)Cc1ccc(C(=O)NC2=C3C[C@@H](C)C[C@H](OC)[C@H](O)[C@@H](C)/C=C(\C)[C@H](OC(N)=O)[C@@H](OC)/C=C\C=C(/C)C(=O)NC(=CC2=O)C3=O)cc1 | 1000 nM | 140 nM | 1100 nM |  | 92 | 200 nM | 12 nM | 
28 | CO[C@H]1/C=C\C=C(/C)C(=O)NC2=CC(=O)C(NC(=O)c3ccc(CN4CCN(C)CC4)cc3)=C(C[C@@H](C)C[C@H](OC)[C@H](O)[C@@H](C)/C=C(\C)[C@@H]1OC(N)=O)C2=O | 8000 nM | 800 nM | 5000 nM | 120 nM | 67 |  |  | 
29 | CO[C@H]1/C=C\C=C(/C)C(=O)NC2=CC(=O)C(c3ccccc3)=C(C[C@@H](C)C[C@H](OC)[C@H](O)[C@@H](C)/C=C(\C)[C@@H]1OC(N)=O)C2=O | 3000 nM | 280 nM | 3000 nM | 70 nM | 43 |  |  | 
